Shown are actives, neighbours in structure and some others; about 1.4% of the full set was active somewhere.
NR2E3 ag-1: activates human NR2E3 receptor. Q9Y5X4. CHO-S Gal4-NCOR/VP16-NR2E3 two-hybrid, luciferase. inhibition of corepressor binding, % at 3.98 µM. 0.35% of 360,000 active;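 active means inhibition above the mean of all tested compounds plus 3 SD, cut at about 70% in these data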;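 further: 0% = DMSO with NR2E3 transfected cells and 100% = cells lacking NR2E3 construct; higher means lower luciferase signal from less NR2E3 corepressor binding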
NR2E3 ag-2: activates human photoreceptor nuclear receptor NR2E3 | GST-NR2E3/biotin-RetCOR TR-FRET, 1536-well | inhibition of corepressor binding, % at 4.78 µM | 0.12% of 320,000 active;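 active means percent inhibition above the cutoff of mean plus 3 SD of all tested compounds, set per screening campaign, cut at about 20% in these data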;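 further: 0% = DMSO wells and 100% = biotin wells as full block of FRET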
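System: GST-NR2E3 and biotin-RetCOR proteins; probe or stimulus: 7 nM biotin-RetCOR; doses: compound at 4.8 µM, single dose; schedule: Compound–protein incubation for 5 h at 4 °C; detection: time-resolved FRET; read-out: percent inhibition; controls: biotin wells as high control, 0.6% DMSO wells as low control; format: 1536-well plates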
Rev-erbA mod: modulates human Rev-erb alpha binding to DNA; P20393; Rev-erbα–FITC-DNA binding, fluorescence polarization, 90 min; activity, % at 10 µM; 0.79% of 370,000 active; AID 1259318;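 active means activity above about 14%, limit read from the data; passing the limit was not always enough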;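 further: 0% = DMSO wells with 35 nM protein and 100% = DMSO wells with 750 nM protein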
Target sequence (P20393 whole entry, looked up): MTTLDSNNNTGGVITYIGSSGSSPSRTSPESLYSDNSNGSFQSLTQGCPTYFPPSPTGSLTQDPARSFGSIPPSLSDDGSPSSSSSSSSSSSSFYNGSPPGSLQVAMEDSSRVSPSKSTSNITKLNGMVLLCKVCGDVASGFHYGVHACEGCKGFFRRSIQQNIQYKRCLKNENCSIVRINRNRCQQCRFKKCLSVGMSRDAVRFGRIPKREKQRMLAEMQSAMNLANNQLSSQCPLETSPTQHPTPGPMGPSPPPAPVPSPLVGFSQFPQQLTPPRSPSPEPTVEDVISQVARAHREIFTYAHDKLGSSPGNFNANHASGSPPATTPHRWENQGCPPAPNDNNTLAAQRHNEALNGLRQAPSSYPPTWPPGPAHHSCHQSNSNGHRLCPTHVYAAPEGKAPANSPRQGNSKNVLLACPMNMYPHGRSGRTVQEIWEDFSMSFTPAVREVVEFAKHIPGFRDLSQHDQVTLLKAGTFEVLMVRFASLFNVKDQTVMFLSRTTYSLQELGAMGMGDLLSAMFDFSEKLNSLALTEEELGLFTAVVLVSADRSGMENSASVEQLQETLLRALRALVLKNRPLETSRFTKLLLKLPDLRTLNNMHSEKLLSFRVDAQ
PG9 binder: small molecules binding HIV-1 gp120 antibody PG9; inhibition, % at 6.7 µM; 0.43% of 360,000 active; TR-FRET gp120-PG9 antibody binding; in the data active means inhibition above about 8.5%
NR1D1 mod conf: Rev-erb alpha (human) modulation, hit confirmation | shares compounds with Rev-erbA mod | Rev-erb alpha FITC-DNA binding, fluorescence polarization, 90 min | activation, % at 25 µM | 61% of 3,000 active | AID 1259319;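 active means activation at or above a set limit, or at least 3 SD above the negative control mean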;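 further: 0% = 35 nM protein with DMSO and 100% = 750 nM protein high control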
RORg counter: RORgamma DNA-binding activity, dose-response counter-screen | shares compounds with Rev-erbA mod | purified RORgamma protein-FITC-DNA binding, fluorescence polarization | IC50, µM | 8% of 910 active | AID 1259320;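 active means Compounds whose fitted half-maximal concentration for disrupting protein-DNA binding is below 10 micromolar; the record names Rev-erb in its text, so the target is in doubt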
Starred values were filed as active, the others as inactive.

What do the screens show for `O=C(Cc1ccccc1)N1CCCC(c2nc(-c3ccc(S(=O)(=O)N4CCCC4)cc3)no2)C1` (stereo unspecified)?
NR2E3 ag-1: -15.9; NR2E3 ag-2: -1.1; Rev-erbA mod: 1.7; PG9 binder: -1.1

What do the screens show for `CCOC(=O)c1c(NC(=O)C2CCCO2)sc(C(N)=O)c1C` (stereo unspecified)?
NR2E3 ag-1: -31.2; NR2E3 ag-2: -2.2; Rev-erbA mod: -7.1; PG9 binder: 0.2

Results for CCOC(=O)c1ccc2nc(Nc3nc4ccc(F)cc4s3)sc2c1 ?
NR2E3 ag-1: 37.4; NR2E3 ag-2: -1.3; Rev-erbA mod: 34.8*; PG9 binder: -0.2; NR1D1 mod conf: 31.4*; RORg counter: >40

How did COc1ccc(Cn2c3ccc(OC)cc3c3nc4ccccc4nc32)cc1 do in these assays?
NR2E3 ag-1: -6.8; NR2E3 ag-2: -1.6; Rev-erbA mod: 25.4*; PG9 binder: -0.9; NR1D1 mod conf: 22.7*

Results for CCN(CC)c1ccc2cc(C(=O)Nc3ccccn3)c(=O)oc2c1 ?
NR2E3 ag-1: -134.0; NR2E3 ag-2: 5.0; Rev-erbA mod: -8.7; PG9 binder: 1.0

Results for N#Cc1c(N)nc2c(c1-c1cccs1)CCCC2 ?
NR2E3 ag-1: -11.8; NR2E3 ag-2: 1.8; Rev-erbA mod: 2.1; PG9 binder: -1.1

Results for COc1ccc(C(=O)OCc2cc(=O)oc3cc(C)ccc23)cc1S(=O)(=O)N1CCOCC1 ?
NR2E3 ag-1: -33.5; Rev-erbA mod: -3.4; PG9 binder: -0.1

How did CN1CC(=O)N2[C@@H](C[C@]3(c4c[nH]c5ccccc45)c4ccccc4N(S(=O)(=O)c4ccccc4)[C@H]23)C1=O do in these assays?
Rev-erbA mod: 0.9

Results for O=C(CSc1nnnn1C1CCCCC1)Nc1ccccc1F ?
NR2E3 ag-1: 5.2; NR2E3 ag-2: 0.2; Rev-erbA mod: -3.0; PG9 binder: -1.6

What do the screens show for `Cc1cc(C)c2nc(SCC#N)cc(C)c2c1`?
NR2E3 ag-1: -41.0; NR2E3 ag-2: 3.1; Rev-erbA mod: 3.5; PG9 binder: -1.0

How did CN(Cc1ccco1)S(=O)(=O)c1ccc2c(c1)CCN2C(=O)CC(C)(C)C do in these assays?
Rev-erbA mod: -6.5

Results for NC(=O)c1c(NC(=O)c2ccccc2)sc2c1CCC2 ?
NR2E3 ag-1: -140.8; NR2E3 ag-2: 3.5; Rev-erbA mod: -4.4; PG9 binder: -1.6

What do the screens show for `O=C(CSc1nnc(-c2cccs2)o1)c1ccc2c(c1)OCO2`?
Rev-erbA mod: 114.8*; NR1D1 mod conf: 134.0*; RORg counter: >40

What do the screens show for `CCCN1CC(=O)N2[C@H](C[C@@]3(n4ccc5ccccc54)c4ccccc4N(S(=O)(=O)c4ccccc4)[C@@H]23)C1=O`?
Rev-erbA mod: -0.1

Results for CCN(CC)c1ccc2cc(-c3nnc(-c4ccncc4)o3)c(=O)oc2c1 ?
NR2E3 ag-1: -18.8; Rev-erbA mod: 59.4*; PG9 binder: -5.3; NR1D1 mod conf: 29.6*

What do the screens show for `O=C(CSc1nnc(-c2cccs2)o1)c1ccc(F)cc1`?
Rev-erbA mod: 1.5

What do the screens show for `COc1cccc(CNc2nc3ccc(C)cc3n3cnnc23)c1`?
NR2E3 ag-1: -9.9; NR2E3 ag-2: -0.8; Rev-erbA mod: 26.2*; PG9 binder: 1.8; NR1D1 mod conf: 7.3

What do the screens show for `Cc1nc2ccc(F)cc2cc1C(=O)NCc1ccco1`?
NR2E3 ag-1: -26.1; NR2E3 ag-2: -1.7; Rev-erbA mod: -3.3; PG9 binder: -1.6

Results for Cc1nc2ccccc2c2nc3ccccc3n12 ?
NR2E3 ag-1: -2.9; NR2E3 ag-2: 3.7; Rev-erbA mod: -0.2; PG9 binder: 0.8

Results for CC(=O)Oc1ccc(/C=N\NC(=O)c2cc3c(ccc4ccccc43)o2)cc1 ?
NR2E3 ag-1: 18.9; NR2E3 ag-2: -0.5; Rev-erbA mod: 32.6*; PG9 binder: -1.8; NR1D1 mod conf: 33.4*; RORg counter: >40

Results for N#CCOc1ccccc1CNC[C@H]1O[C@@H](n2cnc(C(N)=O)n2)[C@H](O)[C@@H]1O ?
NR2E3 ag-1: -22.1; Rev-erbA mod: 16.3*; PG9 binder: 0.6; NR1D1 mod conf: -6.6

How did Cc1cccc(C(=O)OCC(=O)c2cccc(Br)c2)c1O do in these assays?
NR2E3 ag-1: 5.5; NR2E3 ag-2: 1.0; Rev-erbA mod: 19.3*; PG9 binder: 0.6; NR1D1 mod conf: 5.3

What do the screens show for `Cc1cc(OC(C)C(=O)NCc2ccccn2)c2c(C)c(Cc3ccccc3)c(=O)oc2c1` (stereo unspecified)?
NR2E3 ag-1: 10.9; NR2E3 ag-2: -4.4; Rev-erbA mod: 86.3*; PG9 binder: 0.4; NR1D1 mod conf: 142.0*; RORg counter: >40

How did CN1C(=O)c2cc(NC(=O)c3ccccc3)ccc2OC[C@H]2O[C@@H](CC(=O)NCC3CC3)CC[C@@H]21 do in these assays?
Rev-erbA mod: 33.8*; NR1D1 mod conf: 21.7*

Results for COc1ccc(NC(=O)C2Cc3c(-c4ccc(Cl)cc4)ccnc3O2)cn1 (stereo unspecified) ?
NR2E3 ag-1: -44.6; Rev-erbA mod: 1.2; PG9 binder: -1.8

How did Cc1cc(C(C)c2ccccc2)c(O)c(CN2CCOCC2)c1C (stereo unspecified) do in these assays?
NR2E3 ag-1: -29.3; NR2E3 ag-2: -0.6; Rev-erbA mod: 32.8*; PG9 binder: -0.1; NR1D1 mod conf: 43.2*; RORg counter: >40

What do the screens show for `O=C(NCc1ccccc1)C(c1cccc2ccccc12)n1c(=O)c(-c2ccccc2)nc2ccccc21` (stereo unspecified)?
Rev-erbA mod: 24.2*; PG9 binder: -1.0; NR1D1 mod conf: 46.3*; RORg counter: inactive

Results for COc1ccc2c(CCN3C(=O)c4ccccc4C3=O)c(-c3c(CCN4C(=O)c5ccccc5C4=O)c4ccccc4n3C(=O)OC(C)(C)C)[nH]c2c1 ?
Rev-erbA mod: -1.7

Results for CCC(C)(C)c1ccc(OCCCC[n+]2ccc(C)cc2)c(C(C)(C)CC)c1 ?
NR2E3 ag-2: 1.4; Rev-erbA mod: 33.6*; PG9 binder: -0.5; NR1D1 mod conf: 36.1*; RORg counter: >40

How did COC(=O)c1c(NC(=S)NNS(=O)(=O)c2ccc(OC)cc2OC)sc2c1CCCCCC2 do in these assays?
NR2E3 ag-1: 26.8; Rev-erbA mod: 31.9*; PG9 binder: 0.8; NR1D1 mod conf: 11.7

Results for COC(=O)[C@]12C[C@H](CC(=O)NCc3ccc(C)o3)C(=O)N(Cc3ccc(Cl)cc3Cl)C1=C[C@H](C(C)(C)C)O[C@@H]2C ?
Rev-erbA mod: 1.5

How did COc1cc(OC)cc(-c2oc(=O)c3cc(OC)c(OC)cc3c2C#CCCCO)c1 do in these assays?
NR2E3 ag-1: 10.0; NR2E3 ag-2: 8.7; Rev-erbA mod: 31.7*; PG9 binder: -2.4; NR1D1 mod conf: -4.5

How did COC(=O)/C(C#N)=C/c1c(N2CCN(c3ccc(OC)cc3)CC2)nc2c(C)cccn2c1=O do in these assays?
NR2E3 ag-1: -8.0; NR2E3 ag-2: -3.5; Rev-erbA mod: 32.9*; PG9 binder: -1.4; NR1D1 mod conf: 0.8
